Format in all cases: functional
Test [1] has as its system Pseudomonas aeruginosa. The test can be described thus: Susceptibility testing against Pseudomonas aeruginosa PAE_NUH02; R=Resistant.
In test [2] the test system is Pseudomonas aeruginosa. In words: Susceptibility testing against Pseudomonas aeruginosa PAE_NUH22; S=Susceptible.
In test [3] the test system is Enterococcus faecalis. In words: In vitro minimum inhibitory concentration against Enterococcus faecalis 29212; range is 8-32 ug/ml. In short, it runs like this: (§1)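 Broth microdilution following CLSI M100-S12. Stocks were 10 mg/mL in water, diluted in Mueller–Hinton broth to a top level of 128, then serially 2-fold in plates. Bacteria in cation-adjusted Mueller–Hinton broth were mixed 1:1 with drug and incubated 16–20 h at 35 °C. MIC was the lowest concentration with no visible growth. Run in duplicate with no-antibiotic and no-inoculum (sterility) controls.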

Test [4] deals with Pseudomonas aeruginosa. The test can be described thus: Minimum inhibitory concentration against Pseudomonas aeruginosa ATCC 27853; Range is 0.25-1.
For test [5], the system named is Escherichia coli. The test can be described thus: In vitro minimum inhibitory concentration against Escherichia coli ATCC 25922; Range is 0.25-1.
Test [6] has as its system Pseudomonas aeruginosa. The test can be described thus: Susceptibility testing against Pseudomonas aeruginosa PAE_NUH21; S=Susceptible.
Test [7] concerns Pseudomonas aeruginosa. The test can be described thus: Susceptibility testing against Pseudomonas aeruginosa PAE_NUH01; R=Resistant.
For test [8], the system named is Pseudomonas aeruginosa. The test can be described thus: Susceptibility testing against Pseudomonas aeruginosa PAE_NUH18; S=Susceptible.
In test [9] the test system is Staphylococcus aureus. In words: In vitro minimum inhibitory concentration against Staphylococcus aureus ATCC 29213; Range is 0.12-1.
In test [10] the test system is Pseudomonas aeruginosa. The test can be described thus: Susceptibility testing against Pseudomonas aeruginosa PAE_NUH20; S=Susceptible.
In test [11] the test system is Pseudomonas aeruginosa. In words: Susceptibility testing against Pseudomonas aeruginosa PAE_NUH25; S=Susceptible.
Test [12] deals with Pseudomonas aeruginosa. The test can be described thus: Susceptibility testing against Pseudomonas aeruginosa PAE_NUH06; R=Resistant.
Test [13] has as its system Pseudomonas aeruginosa. In words: Susceptibility testing against Pseudomonas aeruginosa PAE_NUH07; S=Susceptible. In outline:
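Disk diffusion susceptibility profiling against a panel of empirically used antipseudomonal antibiotics. Each strain was categorised as susceptible (S) or intermediate (I).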

For test [14], the system named is Pseudomonas aeruginosa. In words: Susceptibility testing against Pseudomonas aeruginosa PAE_NUH23; R=Resistant.
In test [15] the test system is Pseudomonas aeruginosa. The test can be described thus: Susceptibility testing against Pseudomonas aeruginosa PAE_NUH05; R=Resistant.
Test [16] relates to Pseudomonas aeruginosa. The test can be described thus: Susceptibility testing against Pseudomonas aeruginosa PAE_NUH24; S=Susceptible.
Test [17] has as its system Pseudomonas aeruginosa. The test can be described thus: Minimum inhibitory concentration against Pseudomonas aeruginosa PAO-1; Range is 0.25-1.
Test [18] relates to Pseudomonas aeruginosa. The test can be described thus: Minimum inhibitory concentration against Pseudomonas aeruginosa ATCC 27853. In short, it runs like this:
as §1

Test [19] has as its system Pseudomonas aeruginosa. In words: Susceptibility testing against Pseudomonas aeruginosa PAE_NUH04; R=Resistant.
The test system of test [20] is Staphylococcus aureus. In words: In vitro minimum inhibitory concentration against Staphylococcus aureus MRSA 3359. In short, it runs like this: as §1
For test [21], the system named is Pseudomonas aeruginosa. In words: Susceptibility testing against Pseudomonas aeruginosa PAE_NUH03; R=Resistant.
Test [22] concerns Pseudomonas aeruginosa. In words: Susceptibility testing against Pseudomonas aeruginosa PAE_NUH17; S=Susceptible.
Test [23] relates to Pseudomonas aeruginosa. The test can be described thus: Susceptibility testing against Pseudomonas aeruginosa PAE_NUH19; S=Susceptible.

≈ marks a conversion by molar mass, not a printed value.

`NC[C@H]1O[C@H](O[C@H]2[C@H](O)[C@@H](O[C@H]3O[C@H](CO)[C@@H](O)[C@H](N)[C@H]3O)[C@H](N)C[C@@H]2N)[C@H](N)C[C@@H]1O` [TOBRAMYCIN]: the MIC was 50 µg/mL (≈ 107 µM) in test [1]; 0.25 µg/mL (≈ 0.535 µM) in test [2]; 32 µg/mL (≈ 68.4 µM) in test [3]; 1 µg/mL (≈ 2.14 µM) in test [4]; 1 µg/mL (≈ 2.14 µM) in [5]; 1 µg/mL (≈ 2.14 µM) in test [6]. Also, the MIC in test [7] was > 200 µg/mL; in [8] it was 0.5 µg/mL (≈ 1.07 µM); in [9] it was 1 µg/mL (≈ 2.14 µM); in test [10] it was 2 µg/mL (≈ 4.28 µM); in test [11], 0.5 µg/mL (≈ 1.07 µM); in test [12] it was 100 µg/mL (≈ 214 µM). In addition, the MIC in test [13] is 6.3 µg/mL (≈ 13.5 µM); in test [14] it was > 32 µg/mL; in [15], 100 µg/mL (≈ 214 µM); in test [16], 1 µg/mL (≈ 2.14 µM); in [17] it was 1 µg/mL (≈ 2.14 µM); in test [18], 1 µg/mL (≈ 2.14 µM). Besides, the MIC in test [19] is 100 µg/mL (≈ 214 µM); in test [20] it was > 64 µg/mL; in test [21], 50 µg/mL (≈ 107 µM); in test [22], 1 µg/mL (≈ 2.14 µM); in test [23] it was 0.5 µg/mL (≈ 1.07 µM).

By MIC is commonly meant the lowest concentration found to suppress growth. A higher MIC goes with a need for much substance.

These data come from ChEMBL document CHEMBL1143542, “Structure-activity relationships of bivalent aminoglycosides and evaluation of their microbiological activities” (2005).
